# In ChEMBL document CHEMBL1149123, “Antineoplastic agents. 499. Synthesis of hystatin 2 and related 1H-benzo[de][1,6]-naphthyridinium salts from aaptamine” (J Med Chem, 2004):
# The source made the active and inactive calls. The calls are words filed in the database; no cut-off is given here.
# Experiments:
# P388 = experiment: Inhibition of murine leukemia P388 cell proliferation; assay type: functional; conditions: Mus musculus, read-out: ED50 (the source's name)
# BXPC-3 = experiment: Inhibition of pancreatic BXPC-3 cell proliferation; assay type: functional; conditions: Homo sapiens, read-out: ED50 (the source's name)
# DU-145 = experiment: Inhibition of prostate DU-145 cell proliferation; assay type: functional; conditions: Homo sapiens, read-out: ED50 (the source's name)
# KM-20L2 = experiment: Inhibition of colon KM20L2 cell proliferation; assay type: functional; conditions: Homo sapiens, read-out: ED50 (the source's name)
# MCF7 = experiment: Inhibition of breast MCF-7 cell proliferation; assay type: functional; conditions: Homo sapiens, read-out: ED50 (the source's name)
# NCI-H460 = experiment: Inhibition of lung NCI-H460 cell proliferation; assay type: functional; conditions: Homo sapiens, read-out: ED50 (the source's name)
# SF-268 = experiment: Inhibition of CNS SF-268 cell proliferation; assay type: functional; conditions: Homo sapiens, read-out: ED50 (the source's name)
# [1] = target: Protein kinase C alpha type (Homo sapiens) (UniProt P17252); experiment: Inhibition of PKC alpha at […]; conditions: concentration not given here
# In short: (§1)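 PKC alpha ligand binding, measured as inhibition of [20-³H]phorbol 12,13-dibutyrate binding at a single compound concentration of […]. Triplicate measurements in single or triplicate experiments, depending on compound. Reported as percent inhibition, mean ± SEM.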
# [2] = tested on: Mycobacterium tuberculosis; experiment: Antimicrobial activity against Mycobacterium tuberculosis at 6.25 ug/mL; assay type: functional
# Enterobacter cloacae = experiment: Antimicrobial activity against Enterobacter cloacae; No inhibition at 64 ug/mL; assay type: functional, organism-based
# Enterococcus faecalis = experiment: Antimicrobial activity against Enterococcus faecali; No inhibition at 64 ug/mL; assay type: functional
# Streptococcus pneumoniae [3] = experiment: Antimicrobial activity against Streptococcus pneumoniae; No inhibition at 64 ug/mL; assay type: functional
# Micrococcus luteus [4] = experiment: Antimicrobial activity against Micrococcus luteus; 0.5-2; assay type: functional
# Neisseria gonorrhoeae [5] = experiment: Antimicrobial activity against Neisseria gonorrhoeae; No inhibition at 64 ug/mL; assay type: functional
# [6] = tested on: Stenotrophomonas maltophilia; experiment: Antimicrobial activity against Stenotrophomonas maltophilia; No inhibition at 64 ug/mL; assay type: functional, organism-based
# [7] = target: Protein kinase C alpha type (Homo sapiens) (UniProt P17252); experiment: Displacement of [20-3H]-phorbol 12,13-dibutyrate from protein kinase C alpha at […]; conditions: concentration not given here; in short: as §1
# Cryptococcus neoformans = experiment: Antimicrobial activity against Cryptococcus neoformans; No inhibition at 64 ug/mL; assay type: functional, organism-based
# Staphylococcus aureus = experiment: Antimicrobial activity against Staphylococcus aureus; No inhibition at 64 ug/mL; assay type: functional, organism-based
# [8] = target: Protein kinase C alpha type (Homo sapiens) (UniProt P17252); experiment: Inhibition of PKC alpha
# In short: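 Competition with [20-³H]phorbol 12,13-dibutyrate binding to PKC alpha. Full dose–response curves of binding inhibition were determined.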
# Candida albicans = experiment: Antimicrobial activity against Candida albicans; No inhibition at 64 ug/mL; assay type: functional, organism-based
# Escherichia coli = experiment: Antimicrobial activity against Escherichia coli; No inhibition at 64 ug/mL; assay type: functional
# Streptococcus pneumoniae [9] = experiment: Antimicrobial activity against Streptococcus pneumoniae; assay type: functional
# Micrococcus luteus [10] = experiment: Antimicrobial activity against Micrococcus luteus; No inhibition at 64 ug/mL; assay type: functional, organism-based
# Neisseria gonorrhoeae [11] = experiment: Antimicrobial activity against Neisseria gonorrhoeae; assay type: functional
# Micrococcus luteus [12] = experiment: Antimicrobial activity against Micrococcus luteus; assay type: functional
# Micrococcus luteus [13] = experiment: Antimicrobial activity against Micrococcus luteus; 8-16; assay type: functional
# [14] = Effect on tubulin assembly was determined; assay type: functional
# In short: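 Tubulin assembly tested in vitro, top concentration […].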
Structure (SMILES),EC50 (P388) [µg/mL],EC50 (BXPC-3) [µg/mL],EC50 (DU-145) [µg/mL],EC50 (KM-20L2) [µg/mL],EC50 (MCF7) [µg/mL],EC50 (NCI-H460) [µg/mL],EC50 (SF-268) [µg/mL],inhibition [1] [%],Activity (Enterobacter cloacae),Activity (Enterococcus faecalis),Activity (Streptococcus pneumoniae [3]),Activity [6],inhibition [7] [%],Activity (Cryptococcus neoformans),Activity (Staphylococcus aureus),Activity (Candida albicans),Activity (Escherichia coli),Activity (Neisseria gonorrhoeae [11]) [µg/mL],also measured
COc1cc2c3c(ccnc3c1OC)N(C)C=C2,> 10,> 10,> 10,> 10,> 10,> 10,> 10,< 6,–,–,–,–,–,–,–,–,–,–,–
COc1cc2c3c(cc[n+](Cc4ccccc4)c3c1OC)N(Cc1ccccc1)C=C2.[Cl-],0.234,0.061,0.036,0.055,0.27,0.26,0.064,71.1,inactive,32 µg/mL,32 µg/mL,inactive,11.8,inactive,inactive,inactive,8 µg/mL,–,inhibition at 6.25 µg/mL [2]: 98%; Activity (Micrococcus luteus [4]): 2 µg/mL; Activity (Neisseria gonorrhoeae [5]): 0.25 µg/mL; ID50 [8]: 20.8 µM
COc1cc2c3c(ccnc3c1OC)N(Cc1ccccc1)C=C2.Cl,1.64,4.3,4.4,2.2,> 10,4.9,> 10,< 6,inactive,inactive,–,inactive,6.4,inactive,inactive,inactive,inactive,64,Activity (Streptococcus pneumoniae [9]): 64 µg/mL; Activity (Micrococcus luteus [10]): inactive
COc1cc(CN2C=Cc3cc(OC)c(OC)c4nccc2c34)cc(OC)c1OC.Cl,4.64,> 10,> 10,3.4,> 10,> 10,> 10,< 6,inactive,inactive,inactive,inactive,–,inactive,inactive,inactive,inactive,64,Activity (Micrococcus luteus [10]): inactive
COc1ccc(CN2C=Cc3cc(OC)c(OC)c4nccc2c34)cc1.Cl,2.19,4.2,3.1,3.9,8,5.1,8.2,< 6,inactive,inactive,–,inactive,9.2,inactive,inactive,inactive,inactive,64,Activity (Streptococcus pneumoniae [9]): 64 µg/mL; Activity (Micrococcus luteus [12]): 64 µg/mL
COc1ccc(C[n+]2ccc3c4c(cc(OC)c(OC)c42)C=CN3Cc2cc(OC)c(OC)c(OC)c2)cc1O.[Br-],> 10,> 10,> 10,> 10,> 10,> 10,> 10,43.2,inactive,inactive,inactive,inactive,16,inactive,inactive,inactive,inactive,–,Activity (Neisseria gonorrhoeae [5]): inactive; Activity (Micrococcus luteus [13]): 16 µg/mL
COc1cc2ccnc3c2c(c1O)N(C)C=C3 [ISOAAPTAMINE],–,–,–,–,–,–,–,–,–,–,–,–,–,–,–,–,–,–,IC50 [14]: 31 µM
COc1cc2c3c(cc[n+](C)c3c1OC)N(C)C=C2.[I-],3.89,7.1,3.5,6.1,4.9,> 10,0.69,< 6,–,–,–,–,–,–,–,–,–,–,–
